Data: article PMC7547831 (Acta Pharmaceutica Sinica. B, 2020)
Where two headings read alike, the source gives them in different places.

Columns and labels:
[1] = LHQW components in human plasma after repeated oral dosing; assay type: in vivo; conditions: after repeated oral administration of LHQW capsule, semi-quantitative
ACE2 [2] = molecular target: T1, ACE2 (Homo sapiens, UniProt Q9BYF1); assay: SPR analysis of affinity to ACE2 recombinant protein; assay type: binding; conditions: for Rmax: SPR fit; for χ^2: SPR fit quality; for Kd: SPR, steady-state affinity model (1:1), 0.024 to 50 μmol/L
Target sequence in this assay (Q9BYF1 18-740): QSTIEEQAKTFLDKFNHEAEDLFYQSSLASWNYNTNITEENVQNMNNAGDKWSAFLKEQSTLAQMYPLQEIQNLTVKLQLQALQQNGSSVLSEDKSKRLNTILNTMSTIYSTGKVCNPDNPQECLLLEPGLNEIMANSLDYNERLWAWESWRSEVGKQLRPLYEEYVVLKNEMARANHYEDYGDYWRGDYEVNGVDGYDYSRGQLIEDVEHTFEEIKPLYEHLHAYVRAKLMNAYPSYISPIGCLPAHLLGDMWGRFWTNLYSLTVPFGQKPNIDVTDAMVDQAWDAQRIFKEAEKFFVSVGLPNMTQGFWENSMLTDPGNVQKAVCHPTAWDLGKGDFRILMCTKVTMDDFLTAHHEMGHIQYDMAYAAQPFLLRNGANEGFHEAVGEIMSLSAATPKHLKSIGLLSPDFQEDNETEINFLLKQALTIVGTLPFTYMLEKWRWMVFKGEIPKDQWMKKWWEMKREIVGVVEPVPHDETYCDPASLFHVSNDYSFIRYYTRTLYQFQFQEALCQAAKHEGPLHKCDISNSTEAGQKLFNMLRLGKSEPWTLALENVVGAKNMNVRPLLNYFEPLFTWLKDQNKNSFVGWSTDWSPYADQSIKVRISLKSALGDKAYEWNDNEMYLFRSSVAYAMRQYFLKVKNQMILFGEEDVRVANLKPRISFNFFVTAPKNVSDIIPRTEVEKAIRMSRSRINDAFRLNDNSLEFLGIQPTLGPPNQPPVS

ACE2 [3] = molecular target: T1, ACE2; assay: Test of ACE2 inhibitory activity; assay type: biochemical
Method in brief: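 ACE2 inhibition was measured with a commercial inhibitor screening kit following the supplier's instructions. Each data point was run in duplicate and reported as the mean value. IC50 came from nonlinear curve fitting.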
Target sequence in this assay (Q9BYF1 18-805): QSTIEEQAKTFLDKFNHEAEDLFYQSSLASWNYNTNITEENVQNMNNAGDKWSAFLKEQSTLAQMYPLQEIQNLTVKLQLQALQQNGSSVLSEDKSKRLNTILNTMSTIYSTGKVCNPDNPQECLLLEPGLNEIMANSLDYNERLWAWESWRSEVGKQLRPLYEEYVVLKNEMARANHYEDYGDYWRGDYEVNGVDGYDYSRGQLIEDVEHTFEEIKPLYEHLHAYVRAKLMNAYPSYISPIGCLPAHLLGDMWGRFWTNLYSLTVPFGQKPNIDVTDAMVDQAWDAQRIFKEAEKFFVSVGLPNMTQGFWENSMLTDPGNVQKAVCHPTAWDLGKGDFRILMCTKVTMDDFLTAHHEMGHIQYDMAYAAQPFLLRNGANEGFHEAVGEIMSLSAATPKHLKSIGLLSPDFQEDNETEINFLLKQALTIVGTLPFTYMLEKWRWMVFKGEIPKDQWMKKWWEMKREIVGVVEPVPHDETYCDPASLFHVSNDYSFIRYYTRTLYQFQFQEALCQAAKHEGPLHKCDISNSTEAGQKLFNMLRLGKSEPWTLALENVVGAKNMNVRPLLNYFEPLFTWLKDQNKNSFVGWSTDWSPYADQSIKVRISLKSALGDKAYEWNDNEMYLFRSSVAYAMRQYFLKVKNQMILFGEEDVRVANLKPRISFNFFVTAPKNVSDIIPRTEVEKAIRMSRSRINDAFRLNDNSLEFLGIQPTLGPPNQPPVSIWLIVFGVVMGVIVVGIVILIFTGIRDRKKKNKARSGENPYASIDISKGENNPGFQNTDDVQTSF

ACE2 [4] = molecular target: T1, ACE2; assay: Comprehensive 2D ACE2 column/C18 column/TOFMS biochromatography screening; assay type: binding; conditions: urine sample, LHQW extract or standard
Method in brief: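 Stationary phase: His-tagged recombinant human ACE2 immobilised on MPTS/GMBS-modified silica, confirmed by pronase digestion and anti-ACE2 immunoblot. First dimension was the ACE2 column (10 × 2.0 mm, 5 μm) in 10 mmol/L ammonium acetate at 0.2 mL/min. Retained fractions went by alternating 10-port valve loops to a C18 column (0.1% formic acid/acetonitrile gradient, 0.4 mL/min) and then TOFMS.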
Target sequence in this assay (Q9BYF1 18-740): as the sequence (Q9BYF1 18-740) above

| Molecule | Human in vivo exposure (in words) [1] | Rmax (ACE2 [2]) [RU] | χ^2 (ACE2 [2]) | ACE2 inhibitory effect (in words) (ACE2 [3]; ACE2 Inhibitor Screening Kit) | Retention on ACE2 biochromatography column (potential ACE2 binding) (ACE2 [4]) | further results |
| --- | --- | --- | --- | --- | --- | --- |
| C=CC1CNC(=S)O1 (racemic) [(R,S)-goitrin] | higher human exposure |  |  |  |  |  |
| O=C1c2cccc(O)c2C(=O)c2c(O)cc(CO)cc21 [Aloe-emodin (216), Aloe-emodin] |  | 16.120 | 7.720 | no inhibitory effect |  | ACE2 binding ability by SPR (in words) (ACE2 [2]): could also exhibit ACE2 binding activity |
| N#C[C@H](O[C@@H]1O[C@H](CO[C@@H]2O[C@H](CO)[C@@H](O)[C@H](O)[C@H]2O)[C@@H](O)[C@H](O)[C@H]1O)c1ccccc1 [Amygdalin (33), Amygdalin] |  | 6.856 | 0.462 |  | potential ACE2 binding activity |  |
| Cc1cc(O[C@@H]2OC(CO)[C@@H](O)C(O)C2O)c2c(c1)C(=O)c1cc(O)cc(O)c1C2=O (stereo partly drawn) [Emodin 8-O-β-D-glucoside (195), Emodin 8-O-β-D-glucoside] |  | 16.930 | 3.190 |  |  | ACE2 binding ability by SPR (in words) (ACE2 [2]): could also exhibit ACE2 binding activity; Kd (ACE2 [2]): 21.3 µM; IC50 (ACE2 [3]; read-out: IC50 of ACE2 inhibition, ACE2 Inhibitor Screening Kit): 22.5 µM |
| C[C@@H]1O[C@@H](OC[C@H]2O[C@@H](OCCc3ccc(O)c(O)c3)[C@H](O)[C@@H](O)[C@@H]2OC(=O)/C=C/c2ccc(O)c(O)c2)[C@H](O)[C@H](O)[C@H]1O [Forsythoside A (128), Forsythoside A] | low in vivo exposure | 21.490 | 5.280 | have ACE2 inhibitory effects | potential ACE2 binding activity | Kd (ACE2 [2]): 15.8 µM |
| C[C@@H]1O[C@@H](OC[C@H]2O[C@@H](OCCc3ccc(O)c(O)c3)[C@H](O)[C@@H](OC(=O)/C=C/c3ccc(O)c(O)c3)[C@@H]2O)[C@H](O)[C@H](O)[C@H]1O [Forsythoside I (104), Forsythoside I] | low in vivo exposure | 19.020 | 1.910 | have ACE2 inhibitory effects | potential ACE2 binding activity | Kd (ACE2 [2]): 18.7 µM |
| CC1(C)[C@@H](O[C@H]2O[C@H](C(=O)O)[C@@H](O)[C@H](O)[C@H]2O[C@@H]2O[C@H](C(=O)O)[C@@H](O)[C@H](O)[C@H]2O)CC[C@]2(C)[C@H]3C(=O)C=C4[C@@H]5C[C@@](C)(C(=O)O)CC[C@]5(C)CC[C@@]4(C)[C@]3(C)CC[C@@H]12 [Glycyrrhizin (222), Glycyrrhizin] | high in vivo exposure concentrations | 9.614 | 0.321 |  | potential ACE2 binding activity | ACE2 inhibitory effect (in words) (ACE2 [3]; ACE2 Inhibitor Screening Kit, listed as Glycyrrhizin): poor inhibitory effect; ACE2 inhibitory effect (in words) (ACE2 [3]; ACE2 Inhibitor Screening Kit, listed as glycyrrhizin): did not show significant peptidase inhibitory effects |
| CC(C)C[C@H](N[C@@H](Cc1cncn1Cc1cc(Cl)cc(Cl)c1)C(=O)O)C(=O)O [MLN-4760, reference compound] |  |  |  |  | significant retention | IC50 (ACE2 [3]): 0.063 µM |
| O=C(/C=C/c1ccc(O)c(O)c1)O[C@@H]1C[C@@](O)(C(=O)O)C[C@@H](O)[C@@H]1O [Neochlorogenic acid (19), Neochlorogenic acid] |  | 6.894 | 1.260 |  |  | Kd (ACE2 [2]): 7.88 µM |
| COc1cc(O)c2c(c1)C(=O)c1cc(C)cc(O)c1C2=O [Physcion (230), Physcion] |  | 18.390 | 1.630 |  |  | ACE2 binding ability by SPR (in words) (ACE2 [2]): could also exhibit ACE2 binding activity |
| N#C[C@H](O[C@@H]1O[C@H](CO)[C@@H](O)[C@H](O)[C@H]1O)c1ccccc1 [Prunasin (37), Prunasin] |  | 3.814 | 0.244 | did not show significant peptidase inhibitory effects | potential ACE2 binding activity |  |
| O=c1c(O)c(-c2ccc(O)c(O)c2)oc2cc(O)cc(O)c12 [Quercetin (190), Quercetin] |  | 12.780 | 1.580 |  |  | ACE2 binding ability by SPR (in words) (ACE2 [2]): certain binding ability with ACE2 |
| O=C(O)c1cc(O)c2c(c1)C(=O)c1cccc(O)c1C2=O [Rhein (226), Rhein] |  | 13.200 | 0.669 | best ACE2 inhibitory effect | potential ACE2 binding activity | Human in vivo exposure (in words) ([1]; listed as Rhein): high exposure in human serum; Human in vivo exposure (in words) ([1]; listed as rhein): relatively high; IC50 (ACE2 [3]): 18.3 µM |
| C[C@@H]1O[C@@H](OC[C@H]2O[C@@H](Oc3c(-c4ccc(O)c(O)c4)oc4cc(O)cc(O)c4c3=O)[C@H](O)[C@@H](O)[C@@H]2O)[C@H](O)[C@H](O)[C@H]1O [Rutin (124), Rutin] |  | 12.770 | 1.290 |  | potential ACE2 binding activity | ACE2 binding ability by SPR (in words) (ACE2 [2]): certain binding ability with ACE2 |
| CN[C@@H](C)[C@H](O)c1ccccc1 [ephedrine] | higher human exposure |  |  |  |  |  |
| C[C@@H]1O[C@@H](OC[C@H]2O[C@@H](OCCc3ccc(O)c(O)c3)[C@H](O)[C@@H](O)[C@@H]2O)[C@H](O)[C@H](O)[C@H]1O [forsythoside E] |  |  |  | no ACE2 inhibitory activities |  |  |
| CN[C@@H](C)[C@@H](O)c1ccccc1 [pseudoephedrine] | higher human exposure |  |  |  |  |  |
| C[C@@H]1O[C@@H](Oc2c(-c3ccc(O)c(O)c3)oc3cc(O)cc(O)c3c2=O)[C@H](O)[C@H](O)[C@H]1O [quercitrin] | higher human exposure |  |  |  |  |  |
| OC[C@H]1O[C@@H](OCCc2ccc(O)cc2)[C@H](O)[C@@H](O)[C@@H]1O [salidroside] | higher human exposure |  |  |  |  |  |
| Forsythoside B [Forsythoside B (125)] |  | 10.620 | 0.328 | have ACE2 inhibitory effects |  | ACE2 binding ability by SPR (in words) (ACE2 [2]): low binding activity |
| forsythin |  |  |  | no ACE2 inhibitory activities |  |  |
